# Screening results deposited in PubChem by several laboratories.
# NPR1 activator – GC-A stimulated cGMP production enhancers – HEK293 GC-A cells, cGMP TR-FRET, EC30 ANP, primary screen; 0% at EC30 ANP, 100% saturating ANP; activation, % at 10 µM; hit rate 0.14% among 370,000; AID 1671463, 2021; in the data active = activation above about 40%
# CASP6 VEID inh – human caspase-6 inhibitors, primary screen, biochemical, VEID-R110 fluorescence, single point, set 2; P55212; purified caspase-6, Z-VEID-R110 cleavage fluorescence; inhibition, % at 12.5 µM; hit rate 0.53% among 350,000; AID 686996, 2013;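 active = mean inhibition across replicates at least about 35%, with every replicate also reaching that limit, limit read from the data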;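 note: 0% = median of neutral control wells and 100% = no fluorescence left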
# Target sequence (P55212 24-179 limits assumed): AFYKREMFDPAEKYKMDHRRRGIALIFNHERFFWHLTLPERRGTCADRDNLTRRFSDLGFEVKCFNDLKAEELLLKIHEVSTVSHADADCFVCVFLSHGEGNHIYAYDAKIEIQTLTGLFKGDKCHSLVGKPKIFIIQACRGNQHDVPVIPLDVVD
# Target sequence (P55212 194-293 limits assumed): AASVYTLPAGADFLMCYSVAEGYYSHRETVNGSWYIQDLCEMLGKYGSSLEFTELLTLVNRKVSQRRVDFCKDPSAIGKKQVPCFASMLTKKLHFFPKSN
# NSD2 HMT inh – NSD2 histone methyltransferase inhibitors, primary screen, biochemical, AlphaScreen, single concentration, set 2; hit rate 0.54% among 310,000; inhibition, % at 12.5 µM; AID 743445, 2014; Histone-lysine N-methyltransferase NSD2 (Homo sapiens), O96028; NSD2 peptide methylation, 120 min; in the data active = inhibition above about 50%
# GC-B act – human GC-B receptor activators, primary screen, HEK293 GC-B cells, cGMP TR-FRET, EC30 CNP. 0% at EC30 CNP, 100% saturating CNP. Atrial natriuretic peptide receptor 2 (Homo sapiens), P20594. activation, % at 10 µM. hit rate 0.11% among 370,000;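 active = activation at 10 µM reaching about 35% in either raw or pattern-adjusted values, limit read from the data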
# CaV13 FRET inh – Disruptors of the CACNA1D IQ motif to Ca2+-dependent inactivation inhibitor domain association, primary screening, Förster resonance energy transfer in intact living …; HEK cells, CFP/YFP FRET ICDI-IQ, plate reader, 10 min; percent FRET-ratio fall versus neutral wells; inhibition, % at 12.3 µM; hit rate 0.098% among 340,000; AID 743397;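 active = mean replicate inhibition of at least 30% and at least 1% of replicates passing that level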;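 note: 0% = median of the neutral control wells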
# FN deposit inh – inhibitors of fibronectin matrix deposition, primary screen, AH1F cells, Alexa488-fibronectin fluorescence, plate reader; AH1F fibroblasts, overnight; hit rate 0.086% among 350,000; inhibition, % at 12.6 µM;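 active = mean inhibition across replicates of 30% or more, regardless of how many single replicates reach that level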;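 note: positive control wells lacked labelled fibronectin entirely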
#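 Test system: AH1F fibroblast monolayer depositing Alexa488-labelled fibronectin into matrix. Input: 10000 cells per well. Technique: fluorescence, ex 485 nm, em 525 nm. Buffer or medium: DMEM plus 2% serum, read in PBS. Timing: 1 h cell adhesion before compound, then overnight fibronectin incubation. Compound: single dose, pinned. Read-out basis: inhibition from reduced deposited-fibronectin fluorescence.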
# * marks the source's active call; other numbers are inactive results; x = not tested or not shown; + = active, no number; ! = not confirmed by another sample. Most compounds without a hit are left out; they make up all but 0.99% or so of the library.
SMILES,NPR1 activator,CASP6 VEID inh,NSD2 HMT inh,GC-B act,CaV13 FRET inh,FN deposit inh
C=C(CCC(=O)c1ccccc1)C(=O)c1ccccc1,-26,61*,4,-21,-5,-1
Cc1noc(C)c1NC(=O)N(C)C[C@@H]1OCCCC[C@H](C)Oc2ccc(NC(=O)C3CCCCC3)cc2C(=O)N([C@H](C)CO)C[C@H]1C,x,-3,x,x,x,x
Cc1ccc(N2C(=O)C3C(C(=O)c4ccccc4)=NN(c4ccccc4)C3C2=O)cc1 (stereo unspecified),6,-3,-1,-3,-14,-3
N#Cc1ccc(COC(=O)c2cc(=O)c3ccccc3o2)cc1,-2,2,-1,-8,-7,x
COc1ccc(OC)c(NC(=O)Nc2ccc(O)c3ccccc23)c1,-22,54*,6,-18,-20,25
Cc1ccc(NC(=S)Nc2cccc3cnccc23)cc1C,2,3,21,-3,1,-16
O=S(=O)(c1ccc(NC(=S)N/N=C/c2ccc(O)c(O)c2)cc1)N1CCOCC1,-2,40*,19,-2,-7,5
CC(=O)N(C)C[C@@H]1Oc2ncc(C#Cc3ccccc3)cc2C(=O)N([C@@H](C)CO)C[C@H]1C,x,-1,x,x,x,x
COCCn1c(SCC(=O)Nc2ccccc2OC)nc2c([nH]c3ccccc32)c1=O,-5,70*,-6,-4,x,x
CC(=O)c1c(C)nc2ccc(Br)cc2c1-c1ccccc1,-18,4,0,-9,-7,-5
O=c1[nH][nH]c2c([N+](=O)[O-])ccc(F)c12,-5,66*,22,-13,-4,6
CC1C(=O)N(Cc2cn(CCC3OCCO3)nn2)CCS(=O)(=O)N1Cc1ccc(-c2ccc(Cl)cc2)cc1 (stereo unspecified),49*,2,x,-9,-10,-12
CSc1ccc(Cl)c(C(=O)N2CCOc3ccccc32)c1,-1,2,-1,-1,52*,14
COc1cc(CN2CCc3ccc(NC(=O)CCc4ccccc4OC)cc3C2)ccc1O,-2,-1,-2,0,-5,0
O=C(NCC[C@@H]1CC[C@H](NC(=O)c2cnccn2)[C@H](CO)O1)Nc1ccc(F)cc1,x,1,x,x,x,-5
O=C(N/C=C/c1ccco1)OCc1ccccc1,-1,3,0,-2,-8,-4
CNC1=C(N(C(C)=O)c2ccc(Br)cc2)C(=O)c2ccccc2C1=O,-5,x,100*,-3,-5,19
O=C(N[C@H]1C=C[C@H](CC(=O)N2CCCCC2)O[C@H]1CO)c1ccc2c(c1)OCO2,x,3,x,x,x,9
COCCNC(=O)c1cc2c(=O)n3cccc(C)c3nc2n1C,3,-3,x,-3,-3,28
COc1ccc(CC(=O)N2CCOCC2)cc1,-4,x,-6,3,-5,x
CN(c1ccccc1)c1ccc(/C=C(\CCC(=O)O)c2nc3ccccc3s2)cc1[N+](=O)[O-],-4,38*,23,-2,-16,-7
CCOC(=O)N1CCC(N2C(=O)c3cc(C(=O)NC4CCCCC4)ccc3C2O)CC1 (stereo unspecified),x,1,x,x,38*,11
O=C(Nc1ccc(F)cc1)c1nc(S(=O)(=O)Cc2ccccc2)ncc1Cl,42*,5,-4,14,-13,-1
O=C(CCc1[nH]c2ccccc2c1Sc1ccccc1)NCCO,43*,x,0,16,-3,2
CS(=O)(=O)N1CCN(c2ccc(NC(=O)c3ccc([N+](=O)[O-])o3)cc2)CC1,-1,-3,0,1,-2,36*
SMILES,NPR1 activator,CASP6 VEID inh,NSD2 HMT inh,GC-B act,CaV13 FRET inh,FN deposit inh
Cc1cc2c(cc1C)N1C(=N)/C(=C\c3coc4ccccc4c3=O)C(=O)N=C1S2,x,x,-1,x,x,x
C[C@H](CO)N1C[C@H](C)[C@H](CN(C)S(=O)(=O)c2cn(C)cn2)Oc2c(NC(=O)c3nc4ccccc4s3)cccc2C1=O,x,2,x,x,x,5
COCC(=O)Nc1ccc2c(c1)OC[C@H](C)N(Cc1ccccc1F)C[C@@H](C)[C@H](OC)CN(C)C2=O,x,0,x,x,x,-1
O=C1NC(=O)/C(=C\c2ccc(Br)o2)S1,4,49*,11,0,-14,8
Cc1c(O)cc2c(c1O)C(=O)CC(c1ccc(O)cc1)O2 (stereo unspecified),-2,46*,x,-1,x,x
CCOC(=O)N1C/C(=C\c2ccccc2)C(=O)/C(=C/c2ccccc2)C1,-5,7,1,-4,-3,x
CC(=O)c1sc(N/N=C\c2ccc(N(C)C)cc2)nc1C,1,-4,-4,-12,+,0
COc1cc2sc3cc(NCC[C@@H]4CCCN4C)ccc3c(=O)c2cc1OC,0,-56,x,-4,36*,-10
CCOC(=O)c1c(C)n(CCOc2ccccc2)c2ccc(O)cc12,56*,12,-5,-1,-6,-11
O=C(COC(=O)c1ccc([N+](=O)[O-])o1)Nc1ccc2c(c1)OC(F)(F)O2,-1,56*,5,-4,-13,2
C[C@H]1CN([C@@H](C)CO)C(=O)c2cccc(NC(=O)Nc3ccccc3)c2O[C@H]1CN(C)Cc1ccccc1,x,1,x,x,x,x
CNC[C@@H]1Oc2ncc(Br)cc2C(=O)N([C@@H](C)CO)C[C@H]1C,x,1,x,x,x,x
O=C(NC(=S)NNS(=O)(=O)c1ccccc1)c1ccccc1[N+](=O)[O-],2,52*,-5,6,-19,-1
CC(C)(C)C(=O)COC(=O)CNC(=O)c1ccc(Oc2ccccc2)cc1,42*,x,-1,-1,-3,-10
C[C@@H](NC(=O)C[C@@H]1CC[C@@H](NC(=O)CN2CCOCC2)[C@@H](CO)O1)c1ccccc1,x,63*,x,x,x,-1
O=[N+]([O-])c1cc(CN2CCN(c3cccc(C(F)(F)F)c3)CC2)c2cccnc2c1O,-6,69*,20,-3,-14,0
O=C(Nc1ccc(NC(=O)C2CC2)cc1)c1cccs1,1,59*,-3,-7,x,x
Brc1ccc(-c2cn3nc4c(nc3n2)CCCC4)cc1,0,x,3,2,1,x
Cc1ccc(/C=N/NS(=O)(=O)c2ccc([N+](=O)[O-])cc2)o1,0,x,0,-1,-13,-7
Cc1ccc(-c2csc(NC(=O)CN3C(=O)CCC3=O)n2)cc1,55*,-4,x,4,6,-17
